Experiments:
[1] = biological target: T1, Neutrophil elastase (Homo sapiens) (UniProt P08246); assay: The second order inactivation rate constant expressed as inhibition of human leukocyte elastase (HLE). Inhibitor concentrations were 0.07-710 uM
T1 sequence (whole entry): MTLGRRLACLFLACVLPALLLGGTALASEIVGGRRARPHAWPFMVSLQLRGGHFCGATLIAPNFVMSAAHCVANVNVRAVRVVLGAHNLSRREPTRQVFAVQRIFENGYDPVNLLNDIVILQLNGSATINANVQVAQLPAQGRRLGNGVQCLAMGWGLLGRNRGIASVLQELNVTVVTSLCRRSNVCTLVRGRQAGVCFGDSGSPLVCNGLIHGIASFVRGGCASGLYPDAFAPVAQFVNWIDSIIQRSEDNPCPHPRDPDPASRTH
Procedure, shortened: (§1)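 Kitz–Wilson incubation method. Enzyme was preincubated with inhibitor (added in DMSO) in 0.1 M HEPES, 0.5 M NaCl, pH 7.5, at 25 °C. Aliquots were taken over time and diluted into pNA substrate: HLE MeO-Suc-Ala-Ala-Pro-Val-pNA (0.2–0.5 mM), PPE Suc-Ala-Ala-Ala-pNA, ChT and Cat G Suc-Val-Pro-Phe-pNA (0.4–0.5 mM). Release was read at 410 nm. kobs/[I] from ln(v0/vt) vs time. Mean of two determinations. Fast rates measured with equimolar inhibitor and enzyme.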

[2] = biological target: T2, Chymotrypsin-like elastase family member 2A (Sus scrofa) (UniProt P08419); assay: The second order inactivation rate constant expressed as inhibition of porcine pancreatic elastase (PPE).Inhibitor concentrations were 0.04-2.0 mM
T2 sequence (whole entry): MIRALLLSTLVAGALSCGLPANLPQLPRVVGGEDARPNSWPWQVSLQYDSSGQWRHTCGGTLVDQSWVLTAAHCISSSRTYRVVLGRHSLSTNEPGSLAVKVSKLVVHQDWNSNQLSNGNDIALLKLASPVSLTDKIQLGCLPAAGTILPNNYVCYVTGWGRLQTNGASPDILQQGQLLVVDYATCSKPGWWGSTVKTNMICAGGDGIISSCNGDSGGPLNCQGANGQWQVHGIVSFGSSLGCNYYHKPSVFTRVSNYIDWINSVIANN

[3] = Half-life for hydrolysis was determined from kinetic constant.; assay type: ADME
Procedure, shortened: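 Spontaneous hydrolysis in 0.1 M HEPES, 0.5 M NaCl, pH 7.5, 10% v/v DMSO final, 25 °C. Inhibitor added from 2.9–5.0 mM DMSO stock. Ring opening followed as absorbance decrease at 385 nm (ε385 = 3300 M⁻¹ cm⁻¹). Half-life from the first-order rate. Two determinations, standard errors ±15% or less.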

[4] = biological target: T1, Neutrophil elastase (Homo sapiens); assay: Second order inactivation rate constant for inhibition of human leukocyte elastase.; procedure, shortened: as §1
[5] = biological target: T1, Neutrophil elastase (Homo sapiens); assay: Inhibition of human leukocyte elastase.; procedure, shortened: as §1
[6] = biological target: T3, Cathepsin G (Homo sapiens) (UniProt P08311); assay: Inhibition of cathepsin G(Cat G) at 35-710 uM; procedure, shortened: as §1
T3 sequence (whole entry): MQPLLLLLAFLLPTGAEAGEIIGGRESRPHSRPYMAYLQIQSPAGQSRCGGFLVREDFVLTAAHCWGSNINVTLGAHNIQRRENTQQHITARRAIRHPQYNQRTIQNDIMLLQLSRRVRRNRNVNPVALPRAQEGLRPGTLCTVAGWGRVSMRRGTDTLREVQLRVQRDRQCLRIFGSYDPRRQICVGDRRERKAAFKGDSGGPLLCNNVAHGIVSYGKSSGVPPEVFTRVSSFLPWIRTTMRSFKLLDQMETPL

[7] = biological target: Chymotrypsinogen A (Bos taurus) (UniProt P00766); assay: The second order inactivation rate constant was expressed as inhibition of chymotrypsin (ChT).Inhibitor concentrations were 360-570 uM; procedure, shortened: as §1
[8] = biological target: T1, Neutrophil elastase (Homo sapiens); assay: The second order inactivation rate constant was expressed as inhibition of human leukocyte elastase (HLE). Inhibitor concentrations were 0.4-4 uM; procedure, shortened: as §1
[9] = biological target: T2, Chymotrypsin-like elastase family member 2A (Sus scrofa); assay: The second order inactivation rate constant was expressed as inhibition of porcine pancreatic elastase (PPE).Inhibitor concentrations were 2-600 uM; procedure, shortened: as §1
[10] = biological target: T1, Neutrophil elastase (Homo sapiens); assay: Inhibition of human leukocyte elastase(HLE) at 0.7-1.7 uM; procedure, shortened: as §1
[11] = biological target: T3, Cathepsin G (Homo sapiens); assay: Inhibition of cathepsin G at 35-710 uM; procedure, shortened: as §1

O=C1CC(c2ccccc2)CC(=O)N1c1ccc2c(Cl)c(OCCBr)oc(=O)c2c1 showed a K obs / 1 [1] of 85000 M⁻¹ s⁻¹, a K obs / 1 [2] of 75 M⁻¹ s⁻¹ and a half-life [3] greater than 48 h.

COc1oc(=O)c2cc(N)ccc2c1Cl gave a k obs / 1 [4] of 10000 M⁻¹ s⁻¹, a [I] [5] of 6 µM and a half-life [3] of 3.3 h.

In the case of CC(C)(C)OC(=O)N[C@H](Cc1ccccc1)C(=O)Nc1ccc2c(Cl)c(OCCBr)oc(=O)c2c1, the inhibition [6] is reported as 19%, the K obs / 1 [1] is reported as 160000 M⁻¹ s⁻¹ and the K obs / 1 [2] is reported as 30 M⁻¹ s⁻¹.

COc1oc(=O)c2cc(NC(=O)[C@H](Cc3c[nH]c4ccccc34)NC(=O)OC(C)(C)C)ccc2c1Cl gave a k obs / 1 [7] of 33 M⁻¹ s⁻¹, a k obs / 1 [8] of 79000 M⁻¹ s⁻¹ and a k obs / 1 [9] of 5800 M⁻¹ s⁻¹.

In the case of CCOc1oc(=O)c2cc(N)ccc2c1Cl, the k obs / 1 [4] is reported as 9400 M⁻¹ s⁻¹, the [I] [5] is reported as 4 µM and the half-life [3] is reported as 3.6 h.

For CCCOc1oc(=O)c2cc(NC(=O)CSC)ccc2c1Cl, the k obs / 1 [10] was greater than 150000 M⁻¹ s⁻¹.

Compound CCCOc1oc(=O)c2cc(NC(=O)CCC)ccc2c1Cl has a k obs / 1 [10] greater than 120000 M⁻¹ s⁻¹.

For COC(=O)CCC(=O)Nc1ccc2c(Cl)c(OCCBr)oc(=O)c2c1, the K obs / 1 [2] was 1500 M⁻¹ s⁻¹.

C[C@@H](NC(=O)Nc1ccc2c(Cl)c(OCCBr)oc(=O)c2c1)c1ccccc1 showed an inhibition [6] of 21%, a K obs / 1 [1] greater than 570000 M⁻¹ s⁻¹ and a K obs / 1 [2] of 2660 M⁻¹ s⁻¹.

In the case of COc1oc(=O)c2cc(NC(=O)CBr)ccc2c1Cl, the K obs / 1 [7] is reported as 350 M⁻¹ s⁻¹, the K obs / 1 [8] is reported as 39000 M⁻¹ s⁻¹ and the K obs / 1 [9] is reported as 3500 M⁻¹ s⁻¹.

O=C(O)CCC(=O)N[C@@H](Cc1ccccc1)C(=O)Nc1ccc2c(Cl)c(OCCBr)oc(=O)c2c1 showed a K obs / 1 [1] of 40000 M⁻¹ s⁻¹, a K obs / 1 [2] of 1900 M⁻¹ s⁻¹ and a half-life [3] of 2.5 h.

Compound CCCOc1oc(=O)c2cc(NC(=O)OCC)ccc2c1Cl has a k obs / 1 [10] greater than 180000 M⁻¹ s⁻¹.

Work on C[C@@H](OC(=O)Nc1ccccc1)C(=O)Nc1ccc2c(Cl)c(OCCBr)oc(=O)c2c1 yielded a K obs / 1 [1] of 140000 M⁻¹ s⁻¹, a K obs / 1 [2] of 13 M⁻¹ s⁻¹ and a half-life [3] of 6.4 h.

With O=c1oc(OCCBr)c(Cl)c2ccc(N[N+](=O)[O-])cc12 the K obs / 1 [1] was 65600 M⁻¹ s⁻¹, the K obs / 1 [2] was 6330 M⁻¹ s⁻¹ and the K obs / 1 [11] was 710 M⁻¹ s⁻¹.

CCCOc1oc(=O)c2cc(NC(=O)[C@@H](NC(=O)OC(C)(C)C)C(C)C)ccc2c1Cl showed a k obs / 1 [10] of 64000 M⁻¹ s⁻¹.

Work on O=C(NCc1ccccc1)Nc1ccc2c(Cl)c(OCCCBr)oc(=O)c2c1 yielded an inhibition [6] of 21%, a K obs / 1 [1] of 15600 M⁻¹ s⁻¹ and a K obs / 1 [2] of 13 M⁻¹ s⁻¹.

Compound C[C@H](NC(=O)Nc1ccc2c(Cl)c(OCCBr)oc(=O)c2c1)c1cccc2ccccc12 has a K obs / 1 [1] of 170000 M⁻¹ s⁻¹ and a K obs / 1 [2] of 40 M⁻¹ s⁻¹.

Compound CC(Br)COc1oc(=O)c2cc([N+](=O)[O-])ccc2c1Cl (stereo not given) has a K obs / 1 [2] of 1060 M⁻¹ s⁻¹ and a K obs / 1 [11] of 1660 M⁻¹ s⁻¹.

In the case of CC(C)(C)CC(=O)Nc1ccc2c(Cl)c(OCCBr)oc(=O)c2c1, the K obs / 1 [2] is reported as 3650 M⁻¹ s⁻¹ and the K obs / 1 [11] is reported as 240 M⁻¹ s⁻¹.

COCCOc1oc(=O)c2cc(N)ccc2c1Cl gave a k obs / 1 [4] of 390 M⁻¹ s⁻¹ and a [I] [5] of 7.8 µM.

Compound CC(C)(C)OC(=O)N[C@@H](Cc1ccccc1)C(=O)Nc1ccc2c(Cl)c(OCCBr)oc(=O)c2c1 has an inhibition [6] of 19%, a K obs / 1 [1] of 146000 M⁻¹ s⁻¹ and a K obs / 1 [2] of 50 M⁻¹ s⁻¹.

For O=C(Cc1ccccc1)Nc1ccc2c(Cl)c(OCCBr)oc(=O)c2c1, the K obs / 1 [1] was 480000 M⁻¹ s⁻¹, the K obs / 1 [2] was 4950 M⁻¹ s⁻¹ and the K obs / 1 [11] was 70 M⁻¹ s⁻¹.

Work on O=C(Nc1ccccc1)Nc1cccc(C(=O)NC(Cc2ccccc2)C(=O)Nc2ccc3c(Cl)c(OCCBr)oc(=O)c3c2)c1 (stereo not given) yielded a K obs / 1 [1] of 21000 M⁻¹ s⁻¹ and a K obs / 1 [2] of 300 M⁻¹ s⁻¹.

For O=C(CCc1ccccc1)Nc1ccc2c(Cl)c(OCCBr)oc(=O)c2c1, the K obs / 1 [2] was 11 M⁻¹ s⁻¹.

In the case of O=c1oc(OCCBr)c(Cl)c2ccc(NC(=S)Nc3ccccc3)cc12, the K obs / 1 [1] is reported as greater than 480000 M⁻¹ s⁻¹, the K obs / 1 [2] is reported as 1250 M⁻¹ s⁻¹ and the K obs / 1 [11] is reported as 200 M⁻¹ s⁻¹.

Compound CC(C)(C)NC(=O)Nc1ccc2c(Cl)c(OCCBr)oc(=O)c2c1 has a K obs / 1 [2] of 6600 M⁻¹ s⁻¹ and a K obs / 1 [11] of 56 M⁻¹ s⁻¹.

COC(=O)CCCC(=O)Nc1ccc2c(Cl)c(OCCBr)oc(=O)c2c1 showed a K obs / 1 [1] greater than 170000 M⁻¹ s⁻¹ and a K obs / 1 [2] of 2730 M⁻¹ s⁻¹.

COc1oc(=O)c2cc(NC(=O)C(Cc3ccccc3)NC(=O)c3ccc(NC(=O)Nc4ccccc4)cc3)ccc2c1Cl (stereo not given) gave a k obs / 1 [7] of 10 M⁻¹ s⁻¹, a k obs / 1 [8] of 15000 M⁻¹ s⁻¹ and a k obs / 1 [9] of 68 M⁻¹ s⁻¹.
